ChEMBL document CHEMBL4261626, “Design, synthesis, and effects of novel phenylpyrimidines as glucagon receptor antagonists” (Bioorg Med Chem, 2018)
Active and inactive are the calls of the source. The calls are words filed in the database; no cut-off is given here.

Columns and labels:
Hepatocyte [1] = test: (§1) Cytotoxicity against C57BL/6N mouse primary hepatocytes assessed as cell viability at 20 uM after 24 hrs by CCK8 assay; assay type: cell-based; details: hepatocytes, 24 h, 20 µM
Summary of the method: (§2)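 Hepatocytes were isolated by portal-vein perfusion and Percoll gradient from 10-week male C57BL/6N mice. Cells were seeded at 1×10^4/well and exposed to 20 μM compound in cell plating reagent for 24 h. CCK-8 was then added for 2 h at 37 °C and absorbance read at 450 nm. Three independent experiments, each in triplicate.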

Hepatocyte [2] = test: Inhibition of glucagon-induced glucose production in C57BL/6N mouse primary hepatocytes grown under gluconeogenic medium at 20 uM after 3 hrs by glucose assay reagent-based glucose oxidase method; assay type: functional, cell-based
Summary of the method: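 Mouse primary hepatocytes in glucose-free DMEM were given 20 μM compound for 3 h with 10 nM glucagon, 2 mM sodium pyruvate and 20 mM sodium lactate. Medium glucose was measured by glucose assay kit 30 min after glucagon. Three independent experiments.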

[3] = as §1; assay type: cell-based, Hepatocyte; details: C57BL/6N, primary hepatocytes, read-out: Activity; summary of the method: as §2
Glucagon receptor [4] = target: T1, Glucagon receptor (Homo sapiens, UniProt P47871); test: Antagonist activity at human glucagon receptor expressed in CHO-K1 GCGR Gs cells assessed as inhibition of glucagon-induced cAMP accumulation at 10 uM pre-incubated for 10 mins before glucagon and forskolin addition and further incubated for 30 mins by luminescence-based assay; assay type: functional, cell-based; details: in the assay text read “pre-incubated for 15 mins” for “pre-incubated for 10 mins”
Summary of the method: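 CHO-K1 GCGR Gs cells were seeded at 1×10^4/well. The next day they were pre-treated with compound at 10 μM in PBS for 15 min at 37 °C, 5% CO₂. Then 0.1 nM glucagon plus 10 μM forskolin was added for a further 30 min. cAMP was read by HitHunter enzyme-complementation luminescence. Three independent experiments.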

Glucagon receptor [5] = target: T1, Glucagon receptor; test: Antagonist activity at human glucagon receptor expressed in CHO-K1 GCGR Gs cells assessed as inhibition of glucagon-induced cAMP accumulation pre-incubated for 10 mins before glucagon and forskolin addition and further incubated for 30 mins by luminescence-based assay; assay type: functional, cell-based; details: in the assay text read “pre-incubated for 15 mins” for “pre-incubated for 10 mins”
Summary of the method: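 Glucagon-receptor CHO-K1 GCGR Gs cells (1×10^4/well, plated the day before) were exposed to compound at 0.0001–100 μM in PBS for 15 min at 37 °C. Cells were then stimulated with 0.1 nM glucagon and 10 μM forskolin for 30 min. cAMP was measured by HitHunter luminescence. IC50 was fitted from three independent determinations.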

Hepatocyte [6] = test: Inhibition of glucagon-induced glucose production in C57BL/6N mouse primary hepatocytes grown under gluconeogenic medium at 20 uM after 30 mins by glucose assay reagent-based glucose oxidase method; assay type: functional; details: 0.5 h
Summary of the method: (§3)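 Primary mouse hepatocytes were plated at 2.5×10^5/well. After 24 h they were washed and held 3 h in glucose-free DMEM. Compound (20 μM screen, or 1–100 μM series) was then added with 20 mM sodium lactate, 2 mM sodium pyruvate and 10 nM glucagon. Medium glucose was assayed by kit after 30 min and normalized to cellular protein. Five independent experiments, each in triplicate.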

Hepatocyte [7] = test: Inhibition of glucagon-induced glucose production in C57BL/6N mouse primary hepatocytes grown under gluconeogenic medium after 30 mins by glucose assay reagent-based glucose oxidase method; assay type: functional, cell-based; summary of the method: as §3
Mus musculus [8] = test: Antihyperglycemic activity in db/db mouse assessed as reduction in blood glucose level at 50 mg/kg, po administered once per day for 4 weeks and measured after 12 hrs fasting; assay type: functional, organism-based
Summary of the method: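 Male db/db mice were obtained at 6 weeks; only animals with blood glucose over 400 mg/dL were used. They were dosed 50 mg/kg by oral intubation once daily for 4 weeks, in 9% cremophore with 10% DMSO in sterile water. Fasting blood glucose was read by glucometer after a 12 h fast at week 4. n=7/group.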

Mus musculus [9] = test: Antihyperglycemic activity in db/db mouse assessed pretreated at 50 mg/kg, po administered via intubation once per day for 4 weeks followed by fasting for 5 hrs before second administration at 50 mg/kg via oral gavage and subsequent glucagon challenge after 1 hr and measured durimng 15 to 60 mins post glucagon injection; assay type: functional, organism-based
Summary of the method: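 Diabetic db/db mice were dosed orally at 50 mg/kg daily for 4 weeks (vehicle 9% cremophore/10% DMSO in sterile water). They were then fasted 5 h and re-dosed 50 mg/kg by gavage. After 1 h they received glucagon 15 μg/kg i.p. Blood glucose was measured at 15, 30, 45 and 60 min. n=4–6/group.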

Hepatocyte [10] = test: Inhibition of glucagon-induced glucose production in C57BL/6N mouse primary hepatocytes grown under gluconeogenic medium at 10 uM after 30 mins by glucose assay reagent-based glucose oxidase method; assay type: functional, cell-based; summary of the method: as §3

T1 sequence (P47871 whole entry): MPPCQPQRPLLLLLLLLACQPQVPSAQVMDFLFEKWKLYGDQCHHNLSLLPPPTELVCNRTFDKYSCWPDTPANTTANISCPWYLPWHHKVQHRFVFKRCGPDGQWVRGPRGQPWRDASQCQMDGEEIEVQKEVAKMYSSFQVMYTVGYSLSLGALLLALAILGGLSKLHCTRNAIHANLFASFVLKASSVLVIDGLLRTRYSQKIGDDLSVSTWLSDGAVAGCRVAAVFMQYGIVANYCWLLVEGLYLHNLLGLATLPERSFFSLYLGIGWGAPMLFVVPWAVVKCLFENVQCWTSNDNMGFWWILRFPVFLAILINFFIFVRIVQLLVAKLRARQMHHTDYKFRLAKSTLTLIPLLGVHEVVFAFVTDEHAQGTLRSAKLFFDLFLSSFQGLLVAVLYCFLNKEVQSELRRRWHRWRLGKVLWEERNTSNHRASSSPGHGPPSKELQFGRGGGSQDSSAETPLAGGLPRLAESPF

SMILES	inhibition (Glucagon receptor [4])	IC50 (Glucagon receptor [5])	viability at 24 h, 20 µM [3]	inhibition at 20 µM (Hepatocyte [6])	other results
CCCC[C@@H](Oc1ncc(-c2ccc(C(C)(C)C)cc2)cn1)c1ccc(C(=O)NCCC(=O)O)cc1					Activity (Hepatocyte [1]): Toxic; inhibition (Hepatocyte [2]): inactive
CCCCC(Oc1ncc(-c2ccccc2)cn1)c1ccc(C(=O)NCCC(=O)O)cc1 (configuration not stated)	> 60%	4.1 µM	> 80%	> 60%	inhibition (Hepatocyte [7]): Dose-dependent effect; inhibition (Hepatocyte [10]): Active
CCCCC(Oc1ncc(-c2ccc(Oc3ccccc3)cc2)cn1)c1ccc(C(=O)NCCC(=O)O)cc1 (configuration not stated)	> 60%	8.2 µM	> 80%	> 60%	
CCCCC(Oc1ncc(-c2ccc(Cl)cc2)cn1)c1ccc(C(=O)NCCC(=O)O)cc1 (configuration not stated)	> 60%		> 80%		
CCCCC(Oc1ncc(-c2ccc(CC)cc2)cn1)c1ccc(C(=O)NCCC(=O)O)cc1 (configuration not stated)	> 60%	17.7 µM	> 80%	> 60%	
CCCC[C@H](Oc1ncc(-c2ccc(C(C)(C)C)cc2)cn1)c1ccc(C(=O)NCCC(=O)O)cc1					Activity (Hepatocyte [1]): Toxic; inhibition (Hepatocyte [2]): inactive
CCCCC(Oc1ncc(-c2cccc(Cl)c2)cn1)c1ccc(C(=O)NCCC(=O)O)cc1 (configuration not stated)	> 60%		> 80%		
CCCCC(Oc1ncc(-c2ccc(C(F)(F)F)cc2)cn1)c1ccc(C(=O)NCCC(=O)O)cc1 (configuration not stated)	> 60%		> 80%		
CCCCC(Oc1ncc(-c2ccc(C(C)(C)C)cc2)cn1)c1ccc(C(=O)NCCC(=O)O)cc1 (configuration not stated)	> 60%	6 µM	> 80%	> 60%	inhibition (Hepatocyte [7]): Dose-dependent effect; inhibition (Hepatocyte [10]): Active
Cc1cc(O[C@@H](CCC(F)(F)F)c2ccc(C(=O)NCCC(=O)O)cc2)cc(C)c1-c1ccc(C(C)(C)C)cc1					Activity (Mus musculus [8]): inactive
CCCCC(Oc1ncc(-c2ccc(C(F)(F)F)cc2F)cn1)c1ccc(C(=O)NCCC(=O)O)cc1 (configuration not stated)	> 60%		> 80%		

More lines, main results first:

inhibition (Glucagon receptor [4])	IC50 (Glucagon receptor [5])	SMILES	viability at 24 h, 20 µM [3]	inhibition at 20 µM (Hepatocyte [6])	other results
> 60%	6.9 µM	CCCCC(Oc1ncc(-c2cc(Cl)cc(Cl)c2)cn1)c1ccc(C(=O)NCCC(=O)O)cc1 (configuration not stated)	> 80%	> 60%	inhibition (Hepatocyte [7]): Dose-dependent effect
	9.3 µM	CCCC[C@@H](Oc1ncc(-c2ccccc2)cn1)c1ccc(C(=O)NCCC(=O)O)cc1			Activity (Hepatocyte [1]): Non-Toxic; inhibition (Hepatocyte [2]): Active; Activity (Mus musculus [8]): Active; Activity (Mus musculus [9]): Active
	8.5 µM	CCCC[C@H](Oc1ncc(-c2ccccc2)cn1)c1ccc(C(=O)NCCC(=O)O)cc1			Activity (Hepatocyte [1]): Toxic; inhibition (Hepatocyte [2]): Active; Activity (Mus musculus [8]): Active; Activity (Mus musculus [9]): Active
> 60%		CCCCC(Oc1ncc(-c2ccccc2Cl)cn1)c1ccc(C(=O)NCCC(=O)O)cc1 (configuration not stated)	> 80%		
> 60%		CCC(CC)C(=O)Nc1sc2c(c1C#N)CCC(C(C)(C)CC)C2 (configuration not stated)	> 80%		
